The source of these data is ChEMBL document CHEMBL3351720, “Design, synthesis and evaluation of benzoisothiazolones as selective inhibitors of PHOSPHO1” (Bioorg Med Chem Lett, 2014).

Series [1] is described as follows: Permeability of the compound at donor pH 6.2 and acceptor pH 7.4 by PAMPA. The format is ADME. The procedure, abridged: (§1)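 PAMPA with the acceptor compartment at pH 7.4 and the donor at pH 5.0, 6.2 or 7.4. Permeability reported as ×10^-6 cm/s. Part of an in vitro ADME panel.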
In general terms: In PAMPA a lipid-coated filter parts donor from acceptor wells.

Series [2] in a line: Permeability of the compound at donor pH 5.0 and acceptor pH 7.4 by PAMPA. The class given is ADME. The procedure, abridged:
as §1

The nature of series [3]: Aqueous solubility of the compound in pH 5 pION buffer by UV kinetic solubility method. The class given is physicochemical. The procedure, abridged: (§2)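 Kinetic solubility in pION's buffer at pH 5.0, 6.2 or 7.4, reported in µg/ml. Part of an in vitro ADME panel.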
A short description of series [4]: Cytotoxicity against human Fa2N-4 cells after 24 hrs by ATP-lite 1-step assay. The settings on record: fa2n-4, 24 h, read-out: LC50 (the source's name). The class given is cell-based.
A short description of series [5]: Metabolic stability in human plasma assessed as compound remaining at 1:1 1 x pH7.4 PBS measured at 3 hrs by LC-MS/MS analysis. As to conditions: pH 7.4, read-out: Stability. The format is ADME, cell-free. The procedure, abridged: (§3)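 Stability of each analogue was reported as % of compound remaining. For liver microsomes this was after 1 hr, with runs with and without NADPH. For plasma this was after 3 hrs in plasma mixed 1:1 with 1× PBS, pH 7.4. Both human and mouse matrices were used.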

A short description of series [6]: Metabolic stability in human liver microsomes measured at 1 uM after 1 hr at pH 7.4 by LC-MS/MS analysis. The format is ADME. As to conditions: read-out: Stability. Summed up:
as §3

Series [7] can be described thus: Plasma protein binding in mouse at 10 uM by LC-MS analysis. The settings on record: read-out: PPB (converted). The class given is ADME, cell-free. The procedure, abridged:
(§4)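 Read-out was % of compound bound in human or mouse plasma, each tested at 1 µM and 10 µM.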

The nature of series [8]: Plasma protein binding in mouse at 1 uM by LC-MS analysis. The settings on record: read-out: PPB (converted). The class given is ADME, cell-free. The procedure, abridged: as §4
The nature of series [9]: Inhibition of Streptococcus pneumoniae diphosphomevalonate decarboxylase assessed as conversion of (R)-5-diphosphomevalonate to ADP by fluorometry.
Series [10] can be described thus: Plasma protein binding in human at 1 uM by LC-MS analysis. The format is ADME, cell-free. As to conditions: read-out: PPB (converted). The procedure, abridged:
as §4

Series [11] can be described thus: Aqueous solubility of the compound in pH 7.4 pION buffer by UV kinetic solubility method. The format is physicochemical. Summed up: as §2
The nature of series [12]: Metabolic stability in human plasma assessed as compound remaining at 1 x pH7.4 PBS measured at 3 hrs by LC-MS/MS analysis. The settings on record: pH 7.4, read-out: Stability. The class given is ADME, cell-free. The procedure, abridged: as §3
Series [13] has as its target T1, Alkaline phosphatase, tissue-nonspecific isozyme (Homo sapiens, UniProt P05186).
T1 sequence (P05186 whole entry): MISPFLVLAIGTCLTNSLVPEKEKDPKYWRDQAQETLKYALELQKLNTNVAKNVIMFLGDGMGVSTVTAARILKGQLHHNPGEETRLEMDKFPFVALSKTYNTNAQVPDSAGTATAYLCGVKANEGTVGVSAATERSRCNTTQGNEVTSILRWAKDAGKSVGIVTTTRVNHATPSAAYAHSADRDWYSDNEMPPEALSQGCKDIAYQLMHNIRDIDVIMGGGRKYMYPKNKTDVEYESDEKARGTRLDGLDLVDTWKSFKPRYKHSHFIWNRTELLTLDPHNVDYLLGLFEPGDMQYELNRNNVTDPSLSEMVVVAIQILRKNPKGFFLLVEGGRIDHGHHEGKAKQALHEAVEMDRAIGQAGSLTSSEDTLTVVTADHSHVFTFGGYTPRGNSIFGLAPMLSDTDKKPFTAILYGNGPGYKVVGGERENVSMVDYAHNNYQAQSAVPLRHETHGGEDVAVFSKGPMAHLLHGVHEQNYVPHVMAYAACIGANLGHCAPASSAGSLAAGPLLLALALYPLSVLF

Series [14] in a line: Metabolic stability in mouse liver microsomes measured at 1 uM after 1 hr at pH 7.4 by LC-MS/MS analysis. The class given is ADME. The settings on record: read-out: Stability. The procedure, abridged: as §3
In general terms: Microsomes from liver hold many membrane-bound enzymes, among them those of drug oxidation.

A short description of series [15]: Metabolic stability in mouse plasma assessed as compound remaining at 1:1 1 x pH7.4 PBS measured at 3 hrs by LC-MS/MS analysis. The format is ADME, cell-free. The settings on record: pH 7.4, read-out: Stability. The procedure, abridged: as §3
Series [16] in a line: Plasma protein binding in human at 10 uM by LC-MS analysis. The format is ADME, cell-free. As to conditions: read-out: PPB (converted). Summed up: as §4
Series [17] in a line: Metabolic stability in mouse plasma assessed as compound remaining at 1 x pH7.4 PBS measured at 3 hrs by LC-MS/MS analysis. The format is ADME, cell-free. As to conditions: pH 7.4, read-out: Stability. The procedure, abridged: as §3
Series [18] is described as follows: Aqueous solubility of the compound in pH 6.2 pION buffer by UV kinetic solubility method. The class given is physicochemical. Summed up: as §2
Series [19] is described as follows: Permeability of the compound at donor pH 7.4 and acceptor pH 7.4 by PAMPA. The class given is ADME. Summed up:
as §1

In series [20] the target is T2, Ectonucleotide pyrophosphatase/phosphodiesterase family member 1 (Homo sapiens, UniProt P22413).
T2 sequence (P22413 whole entry): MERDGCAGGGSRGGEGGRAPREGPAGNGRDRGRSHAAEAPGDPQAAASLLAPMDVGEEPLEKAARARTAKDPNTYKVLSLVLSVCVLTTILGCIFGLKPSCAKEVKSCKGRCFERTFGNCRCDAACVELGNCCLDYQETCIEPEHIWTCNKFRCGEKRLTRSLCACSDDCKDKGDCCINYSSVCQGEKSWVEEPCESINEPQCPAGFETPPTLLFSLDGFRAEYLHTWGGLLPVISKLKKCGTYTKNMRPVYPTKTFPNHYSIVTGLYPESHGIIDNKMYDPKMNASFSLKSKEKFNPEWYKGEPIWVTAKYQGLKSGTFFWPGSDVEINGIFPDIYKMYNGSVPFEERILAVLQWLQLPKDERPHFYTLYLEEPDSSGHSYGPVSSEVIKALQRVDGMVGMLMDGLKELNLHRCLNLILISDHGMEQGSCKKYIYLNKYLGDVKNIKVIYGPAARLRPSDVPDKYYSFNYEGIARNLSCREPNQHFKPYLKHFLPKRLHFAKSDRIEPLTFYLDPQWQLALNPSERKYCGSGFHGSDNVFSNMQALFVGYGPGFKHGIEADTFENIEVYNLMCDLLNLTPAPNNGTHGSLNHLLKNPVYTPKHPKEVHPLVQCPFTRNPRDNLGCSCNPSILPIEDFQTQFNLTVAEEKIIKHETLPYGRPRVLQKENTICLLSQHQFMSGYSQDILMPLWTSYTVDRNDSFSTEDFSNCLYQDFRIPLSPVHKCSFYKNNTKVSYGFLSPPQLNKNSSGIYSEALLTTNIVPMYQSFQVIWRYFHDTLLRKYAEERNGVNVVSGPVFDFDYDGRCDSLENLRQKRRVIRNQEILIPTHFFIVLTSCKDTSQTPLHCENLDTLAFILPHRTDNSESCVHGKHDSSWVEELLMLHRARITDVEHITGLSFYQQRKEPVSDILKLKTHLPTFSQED
Description: Inhibition of NPP1 (unknown origin).

Take `CN(C)C(=O)c1cccc(-n2sc3ccccc3c2=O)c1`: the permeability is 92 ×10⁻⁶ cm/s in series [1], 94 ×10⁻⁶ cm/s in [2] and 97 ×10⁻⁶ cm/s in [19]. For the same compound, the solubility (kinetic) in series [3], in series [11] and in series [18] was over 30 µg/mL throughout. Also, the CC50 in series [4] was over 50 µM. For the same compound, the remaining at 3 h in series [5] turned out to be 60%; in [12], 18.9%; in series [15], 56.9%; in series [17], 76.2%. The remaining at 1 h, 1 µM in series [6] came to 45.7%; in [14] it was 56.6%. The fraction unbound at 10 µM is 0.533 in series [7] and 0.558 in [16]. Also, the figures for the fraction unbound at 1 µM in series [8] and in [10] were 0.52 and 0.587, respectively. Besides, the half-inhibitory concentration (IC50) in series [9] was 24 µM; in [13], over 100 µM; in series [20], over 30 µM.

A word on the kinetic solubility: it is solubility judged after dilution from a stock solution rather than from solid. The IC50 is the midpoint of a concentration-inhibition curve.
